Reference: ChEMBL document CHEMBL3045046, “Synthesis, herbicidal activities, and 3D-QSAR of 2-cyanoacrylates containing aromatic methylamine moieties” (J Agric Food Chem, 2008)

Columns and labels:
Type in all cases: functional
Digitaria sanguinalis [1] = test: Herbicidal activity against hairy Digitaria sanguinalis (hairy crabgrass) assessed as inhibition of herb growth at 1.5 kg/ha during postemergence treatment protocol; conditions: post-emergence, read-out: GI
Amaranthus retroflexus [2] = test: Herbicidal activity against Amaranthus retroflexus assessed as inhibition of herb growth at 1.5 kg/ha during postemergence treatment protocol; conditions: post-emergence, read-out: GI
Amaranthus retroflexus [3] = test: Herbicidal activity against Amaranthus retroflexus assessed as inhibition of herb growth at 1.5 kg/ha during preemergence treatment protocol; conditions: pre-emergence, read-out: GI
Medicago sativa [4] = test: Herbicidal activity against Medicago sativa (alfalfa) assessed as inhibition of herb growth at 1.5 kg/ha during postemergence treatment protocol; conditions: post-emergence, read-out: GI
Medicago sativa [5] = test: Herbicidal activity against Medicago sativa (alfalfa) assessed as inhibition of herb growth at 1.5 kg/ha during preemergence treatment protocol; conditions: pre-emergence, read-out: GI
Brassica napus [6] = test: Herbicidal activity against Brassica napus (oilseed rape) assessed as inhibition of herb growth at 1.5 kg/ha during postemergence treatment protocol; conditions: post-emergence, read-out: GI
Digitaria sanguinalis [7] = test: Herbicidal activity against hairy Digitaria sanguinalis (hairy crabgrass) assessed as inhibition of herb growth at 1.5 kg/ha during preemergence treatment protocol; conditions: pre-emergence, read-out: GI
Brassica napus [8] = test: Herbicidal activity against Brassica napus (oilseed rape) assessed as inhibition of herb growth at 1.5 kg/ha during preemergence treatment protocol; conditions: pre-emergence, read-out: GI
Spinacia oleracea = test: Inhibition of photosynthetic electron transport in Spinacia oleracea (spinach)isolated chloroplasts assessed as inhibition of Hill reaction
How it was run: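 Chloroplasts from fresh spinach leaves, homogenised in ice-cold pH 7.8 buffer (0.4 M sucrose, 10 mM NaCl, 50 mM Tris-HCl), spun 3 min 120g then 5 min 1000g at 4 °C. Reaction buffer 350 mM NaCl, 10 mM Tris-HCl pH 7.8 with DCPIP; 2 min light (360 µmol m^-2 s^-1), DCPIP reduction at 620 nm. Compounds 0.01 mg/L–0.3 mg/mL in […]/water, ≥triplicate; IC50 by log-linear regression.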

[9] = Spinacia oleracea, read-out: pIC50 (converted)

Row | SMILES | inhibition of growth at 1500 g/ha (Digitaria sanguinalis [1]) [%] | inhibition of growth at 1500 g/ha (Amaranthus retroflexus [2]) [%] | inhibition of growth at 1500 g/ha (Amaranthus retroflexus [3]) [%] | inhibition of growth at 1500 g/ha (Medicago sativa [4]) [%] | inhibition of growth at 1500 g/ha (Medicago sativa [5]) [%] | inhibition of growth at 1500 g/ha (Brassica napus [6]) [%] | inhibition of growth at 1500 g/ha (Digitaria sanguinalis [7]) [%] | inhibition of growth at 1500 g/ha (Brassica napus [8]) [%] | IC50 (Spinacia oleracea) [ppm] | IC50 (Spinacia oleracea; [9]) [nM]
1 | CCOCCOC(=O)/C(C#N)=C(\NCc1cnc(OC)nc1)C(C)C | 52.2 | 3.4 | 22.2 | 74 | 57.1 | 19.4 | 46.2 | 0 | – | –
2 | CCOCCOC(=O)/C(C#N)=C(\NCc1ccc(Br)nc1)C(C)C | 42.4 | 97.8 | 48.6 | 32.1 | 0 | 100 | 16.8 | 68.7 | 0.099 | 100
3 | CCOCCOC(=O)/C(C#N)=C(\NCc1ccc(Cl)nn1)C(C)C | 48 | 91.6 | 27 | 31.4 | 4.5 | 100 | 10.9 | 59.5 | 4.3 | 4270
4 | CCOCCOC(=O)/C(C#N)=C(\NCc1ccc(N(C)C)nc1)SC | 45.6 | 80.9 | 13.5 | 51.6 | 0 | 100 | 28.7 | 37.4 | 0.292 | 295
5 | CCOCCOC(=O)/C(C#N)=C(\NCc1cnc(OCC)s1)SC | 51.2 | 100 | 43.2 | 62.6 | 14.8 | 100 | 44.6 | 23.3 | 0.115 | 115
6 | CCOCCOC(=O)/C(C#N)=C(\NCc1ccc(Cl)nc1)SC | 89.9 | 100 | 13.7 | 41.3 | 1.5 | 100 | 18.6 | 68.9 | 0.167 | 166
7 | CCOCCOC(=O)/C(C#N)=C(\NCC1CCCO1)SC (stereo not given) | 0 | 37.8 | 9.5 | 23.4 | 21.8 | 47.5 | 35.7 | 0 | 27.92 | 20900
8 | CCOCCOC(=O)/C(C#N)=C(\NCc1cnc(OC)nc1)SC | 2.2 | 15.5 | 58.1 | 45.1 | 42.8 | 28.8 | 26 | 42.4 | 3.79 | 3800
9 | CCOCCOC(=O)/C(C#N)=C(\NCC1CCCO1)C(C)C (stereo not given) | 100 | 100 | 3.2 | 60.5 | 20.3 | 97.2 | 40 | 80 | 6.874 | 6920
10 | CCOCCOC(=O)/C(C#N)=C(\NCc1ccc(OCC)nn1)C(C)C | 57.6 | 70.2 | 54 | 50.7 | 0 | 100 | 26.7 | 44.9 | – | –
11 | CCOCCOC(=O)/C(C#N)=C(\NCc1cnc(OCC(F)(F)F)s1)C(C)C | 95.2 | 100 | 51 | 53.3 | 0 | 100 | 34.6 | 71.9 | 0.074 | 74.1
12 | CCOCCOC(=O)/C(C#N)=C(\NCc1ccc(OCC(F)(F)F)nc1)SC | 100 | 100 | 0 | 54.2 | 0 | 100 | 0 | 10 | 0.048 | 47.9
13 | CCOCCOC(=O)/C(C#N)=C(\NCc1ccc(Cl)cc1)SC | 31.2 | 100 | 59.4 | 12.9 | 0 | 100 | 24.8 | 24.9 | 0.026 | 25.7
14 | CCOCCOC(=O)/C(C#N)=C(\NCc1cnc(OC(C)C)s1)SC | 54.4 | 100 | 40.5 | 53.6 | 4.5 | 100 | 14.8 | 26 | 0.07 | 70.8
15 | CCOCCOC(=O)/C(C#N)=C(\NCc1ccc(Cl)nn1)SC | 28.8 | 21.8 | 43.2 | 27.8 | 0 | 81 | 0 | 12.5 | 3.99 | 3980
16 | CCOCCOC(=O)/C(C#N)=C(\NCc1cnc(Br)s1)C(C)C | 48 | 100 | 18.9 | 30.8 | 1.7 | 100 | 3 | 82.2 | 0.107 | 107
17 | CCOCCOC(=O)/C(C#N)=C(\NCc1ccc(Cl)cc1)C(C)C | 46.4 | 100 | 40.5 | 68.9 | 0 | 100 | 12.9 | 4.4 | 0.043 | 42.7
18 | CCOCCOC(=O)/C(C#N)=C(\NCc1cnc(OCC)s1)C(C)C | 51.2 | 100 | 37.8 | 41.4 | 5.4 | 100 | 0 | 48.7 | 0.223 | 224
19 | CCOCCOC(=O)/C(C#N)=C(\NCc1ccc(N(C)C)nc1)C(C)C | 88 | 100 | 75.7 | 58.3 | 27.9 | 100 | 52.5 | 29.3 | 0.086 | 85.1
20 | CCOCCOC(=O)/C(C#N)=C(\NCc1ccoc1)C(C)C | 0 | 27.4 | 22.1 | 13.2 | 10.5 | 51.9 | 33.6 | 0 | 6.6 | 6610
21 | CCOCCOC(=O)/C(C#N)=C(/CC)NCc1cnc(OC)nc1 | 2.2 | 20.7 | 34.6 | 26 | 29.4 | 63.7 | 36 | 51.5 | – | –
22 | CCOCCOC(=O)/C(C#N)=C(\NCc1ccc(N2CCOCC2)nn1)SC | 2.4 | 24 | 13.5 | 32.8 | 10.1 | 18.1 | 6.9 | 10.9 | – | –
23 | CCOCCOC(=O)/C(C#N)=C(\NCc1ccc(N2CCOCC2)nn1)C(C)C | 13.6 | 19.1 | 5.4 | 15.2 | 2.6 | 85.4 | 22.8 | 49.8 | – | –
